Experimental data published in BindingDB's records for PubMed 19295546 (Mayo Clinic).

Legend:
[1] = target: Signal transducer and activator of transcription 3 (Homo sapiens, UniProt P40763); assay: Inhibition of STAT3 phosphorylation in human HEL cells by Western blot analysis
[2] = target: 3-phosphoinositide-dependent protein kinase 1 (PDPK1) (Homo sapiens) (UniProt O15530); assay: Inhibition of PDK1 (unknown origin)
[3] = target: T1, Signal transducer and activator of transcription 5A (Homo sapiens, UniProt P42229); assay: Inhibition of STAT5 phosphorylation in human HEL cells by Western blot analysis
T1 sequence (P42229 whole entry): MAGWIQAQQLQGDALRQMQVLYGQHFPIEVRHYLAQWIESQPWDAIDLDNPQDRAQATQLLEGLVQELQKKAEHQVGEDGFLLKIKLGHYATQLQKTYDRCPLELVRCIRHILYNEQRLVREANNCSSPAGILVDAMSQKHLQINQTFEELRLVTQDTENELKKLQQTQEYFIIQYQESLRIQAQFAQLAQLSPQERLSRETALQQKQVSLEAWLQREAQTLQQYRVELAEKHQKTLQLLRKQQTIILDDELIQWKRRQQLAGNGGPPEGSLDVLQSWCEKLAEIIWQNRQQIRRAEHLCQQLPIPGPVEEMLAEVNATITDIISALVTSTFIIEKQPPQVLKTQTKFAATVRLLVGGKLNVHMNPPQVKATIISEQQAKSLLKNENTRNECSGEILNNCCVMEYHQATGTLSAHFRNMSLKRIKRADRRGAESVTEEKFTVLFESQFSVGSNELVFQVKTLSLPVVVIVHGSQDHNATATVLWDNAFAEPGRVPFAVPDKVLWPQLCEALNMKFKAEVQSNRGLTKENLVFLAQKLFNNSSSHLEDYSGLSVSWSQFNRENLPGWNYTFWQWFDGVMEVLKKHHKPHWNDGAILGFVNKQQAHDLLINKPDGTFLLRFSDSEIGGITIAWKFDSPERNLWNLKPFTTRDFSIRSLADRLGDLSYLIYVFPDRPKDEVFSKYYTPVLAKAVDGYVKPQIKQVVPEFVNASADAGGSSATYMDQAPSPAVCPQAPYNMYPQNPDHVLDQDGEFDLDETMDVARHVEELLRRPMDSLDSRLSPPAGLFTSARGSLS
Summary of the method: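 HEL cells were starved overnight in RPMI with 1% FCS, then exposed to compound for 2 h at 37 °C. Cells were lysed in RIPA buffer (50 mM HEPES pH 7.4, 150 mM NaCl, 1% Triton X-100, deoxycholate, 0.1% SDS) with protease and phosphatase inhibitors. Protein was quantified by Bradford assay and blots were developed by chemiluminescence. Membranes were stripped and reprobed for total STAT5.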

Sequence of Signal transducer and activator of transcription 3 (P40763 whole entry): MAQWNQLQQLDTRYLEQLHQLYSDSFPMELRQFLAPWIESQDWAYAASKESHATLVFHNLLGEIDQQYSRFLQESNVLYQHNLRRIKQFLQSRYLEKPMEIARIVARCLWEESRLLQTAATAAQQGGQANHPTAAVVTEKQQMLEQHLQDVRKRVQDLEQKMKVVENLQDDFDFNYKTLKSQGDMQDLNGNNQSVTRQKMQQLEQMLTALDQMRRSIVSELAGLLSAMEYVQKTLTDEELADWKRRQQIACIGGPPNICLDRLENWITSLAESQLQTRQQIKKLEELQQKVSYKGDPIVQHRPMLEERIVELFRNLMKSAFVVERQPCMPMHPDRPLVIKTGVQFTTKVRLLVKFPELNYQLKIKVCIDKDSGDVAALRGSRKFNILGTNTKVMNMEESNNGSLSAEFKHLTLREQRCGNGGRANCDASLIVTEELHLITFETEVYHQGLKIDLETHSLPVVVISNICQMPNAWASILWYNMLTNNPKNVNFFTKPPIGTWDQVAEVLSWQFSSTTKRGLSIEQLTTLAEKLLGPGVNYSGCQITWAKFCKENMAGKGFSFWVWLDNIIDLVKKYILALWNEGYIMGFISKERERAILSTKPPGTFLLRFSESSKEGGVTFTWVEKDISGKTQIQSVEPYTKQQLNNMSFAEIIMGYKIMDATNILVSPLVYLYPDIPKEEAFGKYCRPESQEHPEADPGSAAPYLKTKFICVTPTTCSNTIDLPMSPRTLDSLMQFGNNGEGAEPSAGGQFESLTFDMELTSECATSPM

SMILES: N#CCNC(=O)c1ccc(-c2ccnc(Nc3ccc(N4CCOCC4)cc3)n2)cc1 [N-(cyanomethyl)-4-(2-(4-morpholinophenylamino)pyrimidin-4-yl)benzamide]
- IC50 [1]: 2500 nM
- IC50 [2]: > 1000 nM
- IC50 [3]: 400 nM
